Experimental findings from ChEMBL document CHEMBL1153564 (Antimicrob Agents Chemother, 2008) are described below.

≈ marks a conversion by molar mass, not a printed value. Calls of active or inactive are those of the source. The calls are words filed in the database; no cut-off is given here. Starred links: 1 amine or outer side, 2 acyl side, 3 side chain; linkers in the order of their positions; H or OH if unused. Positions of bridges follow the written chain, without caps; N, C: chain ends. Non-standard residues stand in square brackets, D forms with d. Residues, ends and D or L forms follow the SMILES beside them. *: point of attachment. pTerphenylCO(4''-OnC5H11) = CCCCCOc1ccc(-c2ccc(-c3ccc(C(=O)*)cc3)cc2)cc1; Orn(4R-OH,5R-OH) = O=C([C@H](C[C@@H](O)[C@@H](O)N[*:3])N[*:1])[*:2]; hTyr(3S-OH,4S-OH) = N[C@H](C(=O)O)[C@H](O)[C@@H](O)c1ccc(O)cc1; Pro(3S-OH,4S-Me) = C[C@H]1CN[C@H](C(=O)O)[C@H]1O; Hyp = O=C(O)[C@@H]1C[C@@H](O)CN1 Where only a bound is given, the exact number is not on record here.

Data set [1] relates to Nakaseomyces glabratus. As to the kind of experiment: Antifungal activity against Candida glabrata 33609 infected in neutropenic ICR/Swiss mouse candidiasis model assessed as dose required for 1-log10 reduction in […] per kidney administered intraperitoneally every 24 hrs up to 4 days measured per 24 hrs. Type of data set: functional. An outline of the steps:
(§1)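 Neutropenic mice (cyclophosphamide sc on days −4, −1 and +2) were infected iv 2 h before therapy. Five total doses from 0.078 to 20 mg/kg/24 h were given ip q24h for 4 days, three mice per regimen. Kidney CFU were measured at the end of therapy. Static and 1-log-kill doses were derived from a Hill sigmoid dose-effect fit.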

Data set [2] has as its system Nakaseomyces glabratus. As to the kind of experiment: Antifungal activity against Candida glabrata 33616 infected in neutropenic ICR/Swiss mouse candidiasis model assessed as fungal count per kidney administered 2 hrs postinfection measured up to 48 hrs. Type of data set: functional. An outline of the steps: (§2)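 Female ICR/Swiss mice (23–27 g) made neutropenic with cyclophosphamide s.c. (150 mg/kg day −4, 100 mg/kg day −1, 100 mg/kg day +2). Infected by tail vein with 0.1 ml inoculum (~6.1 log10 CFU/ml). Kidneys of untreated mice were homogenised and plated on SDA for 24 h at 35°C. Growth over 48 h is given as log10 CFU/kidney.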

The test system of the next data set is Serum. Kind of data set: Fraction unbound in Candida albicans K-1 infected neutropenic ICR/Swiss mouse serum at 1.25 mg/kg, ip administered 2 hrs postinfection as single dose. The following applies: in vivo. Format: ADME, organism-based. Details: dose 1.25 mg/kg, route intraperitoneal.
For data set [3], the system named is Candida albicans. Kind of data set: Antifungal activity against Candida albicans K-1 infected in neutropenic ICR/Swiss mouse candidiasis model assessed as dose required to maintain […] of 3.90 +/- 0.15 log10CFU per kidney administered intraperitoneally every 48 hrs up to 4 days measured per 96 hrs. Type of data set: functional. An outline of the steps: (§3)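 Neutropenic mice were infected iv with C. albicans K-1 2 h before therapy. Total doses of 1.25, 5, 20, 80 and 320 mg/kg/96 h were split into 1, 2, 4 or 6 ip doses (q96h, q48h, q24h, q16h), three mice per regimen. Effect is the log10 CFU/kidney relative to untreated controls at 96 h. Static and 1-log doses were taken from a Hill model fit.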

Data set [4] concerns Nakaseomyces glabratus. As to the kind of experiment: Antifungal activity against Candida glabrata 5376 infected in neutropenic ICR/Swiss mouse candidiasis model assessed as dose required to maintain […] burden of 1.83 +/- 0.54 log10CFU per kidney administered intraperitoneally every 24 hrs up to 4 days measured per 24 hrs. Format: functional.
Data set [5] deals with Nakaseomyces glabratus. Kind of data set: Antifungal activity against Candida glabrata 5592 infected in neutropenic ICR/Swiss mouse candidiasis model assessed as fungal count per kidney administered 2 hrs postinfection measured up to 48 hrs. Format: functional. An outline of the steps:
as §2

The test system of data set [6] is Candida albicans. Kind of data set: Antifungal activity against Candida albicans K-1 infected in neutropenic ICR/Swiss mouse candidiasis model assessed as reduction of […] in kidney at 1.25 mg/kg, ip administered 2 hrs postinfection as single dose measured within 1 to 4 hrs post dosing by time-kill assay. Type of data set: functional, organism-based. Details: dose 1.25 mg/kg. An outline of the steps: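 Neutropenic mice given a single ip dose (1.25, 5 or 20 mg/kg) 2 h after tail-vein infection. Kidneys from 3 mice per time point collected nine times over 96 h. Homogenates serially diluted 1:10 and plated on SDA, 24 h at 35°C. Detection limit 100 CFU/ml.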

A short description of data set [7]: Cmax in human at 100 mg/day. Type of data set: ADME, organism-based. Details: dose 100 mg/day. The following applies: in vivo.
Data set [8] relates to Nakaseomyces glabratus. As to the kind of experiment: Antifungal activity against Candida glabrata 33609 assessed as complete growth inhibition after 24 hrs by CLSI end point method. The following applies: Nakaseomyces glabratus, 33609, 24 h. Type of data set: functional. An outline of the steps:
(§4)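 CLSI M27-A2 broth dilution. Two end points read against the drug-free control well: partial inhibition (CLSI end point) and complete inhibition. Run in duplicate on four separate occasions; value is the mean. Drug stock in DMSO, diluted in 0.9% NaCl.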

Data set [9] concerns Nakaseomyces glabratus. As to the kind of experiment: Antifungal activity against Candida glabrata 513 assessed as partial growth inhibition after 24 hrs by CLSI end point method. Type of data set: functional. As to conditions: Nakaseomyces glabratus, 513, 24 h. An outline of the steps:
(§5)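 Two end points were read against the drug-free control well: partial growth inhibition (the CLSI end point) and complete inhibition. Run in duplicate on four separate occasions; the value is the mean. Drug stock was made in DMSO and diluted in 0.9% NaCl.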

Data set [10] concerns Candida albicans. As to the kind of experiment: Antifungal activity against Candida albicans K-1 infected in neutropenic ICR/Swiss mouse candidiasis model assessed as prolongation of fungal growth suppression at 20 mg/kg, ip administered 2 hrs postinfection as single dose by time-kill assay. As to conditions: route intraperitoneal. Type of data set: functional. An outline of the steps:
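Single ip dose (20, 5 or 1.25 mg/kg) given 2 h after iv infection of neutropenic mice with K-1. Three treated and three control mice were sampled at intervals over 96 h for kidney CFU. PAFE is the time for treated burden to rise 1 log10 after serum levels fall below MIC, minus the same time in controls. Free drug was taken as 1%.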

The test system of data set [11] is Nakaseomyces glabratus. As to the kind of experiment: Antifungal activity against Candida glabrata 32930 infected in neutropenic ICR/Swiss mouse candidiasis model assessed as fungal count per kidney administered 2 hrs postinfection measured up to 48 hrs. Type of data set: functional. An outline of the steps:
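Untreated neutropenic mice infected via the tail vein (inoculum about 6.1 log10 CFU/ml, 0.1 ml). Growth is the rise in kidney CFU over 48 h. Kidneys were homogenised, serially diluted 1:10 and plated on SDA for 24 h at 35°C. Mean of three mice.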

Data set [12] has as its system Candida albicans. Kind of data set: Antifungal activity against Candida albicans 98-17 infected in neutropenic ICR/Swiss mouse candidiasis model assessed as dose required for 1-log10 reduction in […] per kidney administered intraperitoneally every 24 hrs up to 4 days measured per 24 hrs. Format: functional. An outline of the steps:
as §1

Data set [13] has as its system Candida albicans. Kind of data set: Antifungal activity against Candida albicans K-1 infected in neutropenic ICR/Swiss mouse candidiasis model assessed as dose required for 1-log10 reduction in […] per kidney administered intraperitoneally every 24 hrs up to 4 days measured per 96 hrs. Format: functional. The method in brief: as §3
Data set [14] concerns Nakaseomyces glabratus. As to the kind of experiment: Antifungal activity against Candida glabrata 5592 assessed as complete growth inhibition after 24 hrs by CLSI end point method. Format: functional. As to conditions: Nakaseomyces glabratus, 5592, 24 h. The method in brief:
as §5

Data set [15] relates to Nakaseomyces glabratus. As to the kind of experiment: Antifungal activity against Candida glabrata 35315 assessed as complete growth inhibition after 24 hrs by CLSI end point method. As to conditions: Nakaseomyces glabratus, 35315, 24 h. Type of data set: functional. An outline of the steps:
as §5

Data set [16] has as its system Nakaseomyces glabratus. As to the kind of experiment: Antifungal activity against Candida glabrata 32930 assessed as partial growth inhibition after 24 hrs by CLSI end point method. Format: functional. The following applies: Nakaseomyces glabratus, 32930, 24 h. The method in brief: as §4
In data set [17] the test system is Nakaseomyces glabratus. Kind of data set: Antifungal activity against Candida glabrata 35315 assessed as partial growth inhibition after 24 hrs by CLSI end point method. Format: functional. The following applies: Nakaseomyces glabratus, 35315, 24 h. The method in brief:
as §5

Data set [18] deals with Candida albicans. Kind of data set: Antifungal activity against Candida albicans K-1 infected in neutropenic ICR/Swiss mouse candidiasis model assessed as dose required to maintain […] of 3.81 +/- 0.33 log10CFU per kidney administered intraperitoneally every 24 hrs up to 4 days measured per 24 hrs. Type of data set: functional. An outline of the steps:
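Neutropenic mice (cyclophosphamide sc 150 mg/kg day −4, 100 mg/kg day −1 and day +2) infected iv via tail vein, 2 h before therapy. Drug given ip in 0.2 ml, diluted from DMSO stock in 0.9% NaCl, q24h for 4 days over five dose levels (0.078–20 mg/kg/24 h), 3 mice per regimen. Kidney CFU on SDA. Static dose taken from a sigmoid Emax (Hill) fit.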

In data set [19] the test system is Nakaseomyces glabratus. As to the kind of experiment: Antifungal activity against Candida glabrata 34341 assessed as partial growth inhibition after 24 hrs by CLSI end point method. Format: functional. The following applies: Nakaseomyces glabratus, 34341, 24 h. An outline of the steps:
as §5

Data set [20] relates to Nakaseomyces glabratus. As to the kind of experiment: Antifungal activity against Candida glabrata 34341 infected in neutropenic ICR/Swiss mouse candidiasis model assessed as fungal count per kidney administered 2 hrs postinfection measured up to 48 hrs. Type of data set: functional. The method in brief:
as §2

Regarding `CCCCCOc1ccc(-c2ccc(-c3ccc(C(=O)N[C@H]4C[C@@H](O)[C@@H](O)NC(=O)[C@@H]5[C@@H](O)[C@@H](C)CN5C(=O)[C@H]([C@@H](C)O)NC(=O)[C@H]([C@H](O)[C@@H](O)c5ccc(O)cc5)NC(=O)[C@@H]5C[C@@H](O)CN5C(=O)[C@H]([C@@H](C)O)NC4=O)cc3)cc2)cc1` [ANIDULAFUNGIN] ({pTerphenylCO(4''-OnC5H11)}-[Orn(4R-OH,5R-OH)]T[Hyp][hTyr(3S-OH,4S-OH)]T[Pro(3S-OH,4S-Me)]; lactam 1-C), the Activity in the data set with Nakaseomyces glabratus [1] was 4.21 mg/kg; in the data set on Candida albicans [3], 5.01 mg/kg; in the data set with Nakaseomyces glabratus [4] it was 6.8 mg/kg; in the data set with Candida albicans [10], >96 h; in the data set on Candida albicans [12], 1.95 mg/kg; in the data set on Candida albicans [13] it was 8.1 mg/kg. Besides, the Activity with Candida albicans [18] was 1.25 mg/kg. Also, the log10cfu was 1.81 in the data set with Nakaseomyces glabratus [2], 2.1 in the data set with Nakaseomyces glabratus [5], 1.29 with Nakaseomyces glabratus [11] and 1.82 in the data set with Nakaseomyces glabratus [20]. Moreover, in the data set with Serum, the Fu was 1%. In addition, the outcome with Candida albicans [6] was Active. In data set [7], the maximum concentration (Cmax) (in general, the highest concentration seen after dosing) worked out at 11000 ng/mL. Also, the MIC – broadly, the lowest concentration that inhibits growth of the organism – in the data set on Nakaseomyces glabratus [8] was found to be 0.12 µg/mL (≈ 0.105 µM); in the data set on Nakaseomyces glabratus [9], 0.06 µg/mL (≈ 0.0526 µM); in the data set on Nakaseomyces glabratus [14], 0.12 µg/mL (≈ 0.105 µM); in the data set on Nakaseomyces glabratus [15], 1 µg/mL (≈ 0.877 µM); in the data set on Nakaseomyces glabratus [16] it was 0.06 µg/mL (≈ 0.0526 µM); in the data set with Nakaseomyces glabratus [17], 0.25 µg/mL (≈ 0.219 µM). Further, the minimal inhibitory concentration (MIC) in the data set with Nakaseomyces glabratus [19] was 0.12 µg/mL (≈ 0.105 µM).
